Assay outcomes from PubChem BioAssay.
TRAIL sens C8 – sensitizes caspase-8 expressing cells to TRAIL; inhibition (viability loss, TRAIL sensitization), % at 10 µM; NB7+C8 cells + TRAIL, ATPlite viability luminescence; AID 624354; 360,000 tested, 1% active;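 active means compounds causing at least 50% loss of cell viability in the single-dose screen, relative to plate controls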
PPC-1+TRAIL kill – compounds killing PPC-1 cancer cells with TRAIL present (potentiator screen, no TRAIL-free arm). PPC-1 cells + TRAIL, ATPLite viability luminescence. cell killing (% activity), % at 4 µM or 5 µM. 220,000 tested, 0.41% active;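 active means cell killing above 50% in the first pass at 4 µM, then a duplicate retest at 5 µM averaging 50% or more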
FLuc stim CS – affects firefly luciferase, flagging false hits in luciferase stimulation screens. P08659. ATPlite luciferase biochemical, luminescence, 10 min; 0 = ATP-free wells, 1 = DMSO control. activation factor at 10 µM. 200,000 tested, under 10 active. AID 1027;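 active means luciferase activation factor, scaled between plate controls, of at least 2 with compound at 10 µM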
Target sequence (P08659 whole entry, looked up): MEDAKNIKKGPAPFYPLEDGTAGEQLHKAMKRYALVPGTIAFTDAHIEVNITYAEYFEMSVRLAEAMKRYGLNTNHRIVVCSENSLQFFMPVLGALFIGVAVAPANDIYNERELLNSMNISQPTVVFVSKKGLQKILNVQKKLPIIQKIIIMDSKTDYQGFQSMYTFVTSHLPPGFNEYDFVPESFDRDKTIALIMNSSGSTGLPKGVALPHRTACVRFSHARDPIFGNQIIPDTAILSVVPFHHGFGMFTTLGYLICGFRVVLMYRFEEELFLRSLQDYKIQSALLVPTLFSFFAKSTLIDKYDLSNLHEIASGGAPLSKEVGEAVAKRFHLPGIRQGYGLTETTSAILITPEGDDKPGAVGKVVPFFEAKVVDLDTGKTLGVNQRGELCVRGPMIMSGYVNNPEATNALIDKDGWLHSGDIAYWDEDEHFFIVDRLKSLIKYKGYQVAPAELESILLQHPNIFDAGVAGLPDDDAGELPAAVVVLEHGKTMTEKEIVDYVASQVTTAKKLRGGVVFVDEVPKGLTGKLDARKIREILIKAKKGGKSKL
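assay system = Luciferase/luciferin detection reagent, cell-free biochemical luciferase assay | also added = ATP substrate | times = 10 min post-reagent at room temperature | measured by = luminescence from luciferase reaction | measure = luciferase activation, seen as luminescence increase over controls | benchmarks = low control with PBS replacing ATP, high control enzyme plus ATP without compound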
FLuc inh counter – inhibits firefly luciferase, flagging false hits in luciferase inhibition screens. P08659. ATPLite firefly luciferase biochemical luminescence, 10 min. inhibition, % at 10 µM. 200,000 tested, 1.5% active. AID 1006;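 active means inhibition above about 50% when tested at 10 µM, limit read from the data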
Each line names hits and unclear results; the compound was inactive in the other large screens. An excerpt weighted towards active compounds, which were near 1.5% of everything screened.

CSc1ccccc1-c1nnc(-c2ccc(Cl)cc2Cl)o1	FLuc inh counter 60
CCN(C(=O)COC(=O)c1cc(-c2ccc3cc(OC)ccc3c2)nc2ccccc12)C1CCS(=O)(=O)C1 (centres undefined)	PPC-1+TRAIL kill 83, FLuc inh counter 76 (no result: TRAIL sens C8)
CCOC(=O)Cc1csc(NC(=O)/C=C/c2ccc(Cl)cc2)n1	TRAIL sens C8 55 (no result: FLuc stim CS, FLuc inh counter)
O=C(Nc1ccc2cn[nH]c2c1)c1ccccc1F	FLuc inh counter 52.9
Cc1ccc(NC(=O)/C=C/c2ccco2)nc1	FLuc inh counter 61.9
CCOc1cccc2sc(N(CCCN(C)C)C(=O)c3ccc(S(=O)(=O)N4CCc5ccccc5C4)cc3)nc12	TRAIL sens C8 68.3 (no result: PPC-1+TRAIL kill, FLuc stim CS, FLuc inh counter)
COc1ccc(C)cc1S(=O)(=O)N1CCC(C(=O)NCCC2=CCCCC2)CC1	none
CC(=O)Nc1cnc(NC(=O)c2cccc(F)c2)cc1C	none
CC(C)NC(=O)C1(C)CCN1Cc1ccc(-c2ccccc2)cc1 (centres undefined)	none (no result: PPC-1+TRAIL kill, FLuc stim CS, FLuc inh counter)
Cn1c(=O)[nH]c(=O)c2c1nc(N1CCCCCC1)n2CCCSc1nnnn1-c1ccccc1	none (no result: TRAIL sens C8)
CC1CCCN(S(=O)(=O)c2ccc(NC(=O)CNC3CCCC3)cc2)C1 (centres undefined)	none (no result: PPC-1+TRAIL kill, FLuc stim CS, FLuc inh counter)
CCOC(=O)CN1C(=O)S/C(=C/c2cc(C)n(-c3ccccn3)c2C)C1=O	none
COc1ccc2cc3cc(C(=O)NC4CC4)sc3nc2c1	TRAIL sens C8 76.8 (no result: PPC-1+TRAIL kill, FLuc stim CS, FLuc inh counter)
Cc1ccc(C)c(N(CC(=O)NC2CCCC2)C(=O)CCC(=O)Nc2nccs2)c1	none (no result: PPC-1+TRAIL kill, FLuc stim CS, FLuc inh counter)
O=C(c1ccccc1)c1cnc(-c2ccccc2)s1	FLuc inh counter 55
CC(NC(=O)c1csc2ccccc12)C1CCCO1 (centres undefined)	none
CC(C)c1ccc(OCc2cccc(C(=O)N/N=C/c3cccnc3)c2)cc1	TRAIL sens C8 53, PPC-1+TRAIL kill 64
Cc1ccc2nc(-c3ccc(SCC(=O)Nc4nnc(C)s4)nc3)[nH]c2c1	TRAIL sens C8 54, FLuc inh counter 56
O=C(CCN1C(=O)/C(=C/c2ccc(Cl)cc2)SC1=S)NCCCn1ccnc1	none (no result: PPC-1+TRAIL kill, FLuc stim CS, FLuc inh counter)
CCS(=O)(=O)c1ncc(Cl)c(C(=O)Nc2ccc(C)cc2)n1	TRAIL sens C8 84.1 (no result: PPC-1+TRAIL kill, FLuc stim CS, FLuc inh counter)
Cc1cccc(S(=O)(=O)NC(=O)C2(C)CCN2C(=O)Cc2cc(F)ccc2F)c1 (centres undefined)	none (no result: PPC-1+TRAIL kill, FLuc stim CS, FLuc inh counter)
CCOC(=O)CSc1ccc(-c2nc3cc(C)c(C)cc3[nH]2)cn1	FLuc inh counter 64
O=C(c1ccoc1)N1CCC2(CCCN(Cc3ccc(F)c(F)c3)C2)C1 (centres undefined)	none (no result: PPC-1+TRAIL kill, FLuc stim CS, FLuc inh counter)
COc1cc(NC(=O)c2c3c(nc4ccccc24)CCC3)cc(OC)c1	none
O=C1C=CC(=O)c2c(O)c(N3CCN(CCO)CC3)c(Cl)c(O)c21	TRAIL sens C8 90 (no result: PPC-1+TRAIL kill, FLuc stim CS, FLuc inh counter)
CCN(CC)CCCNc1ccc(-c2nnc(-c3ccc(OCC(C)C)cc3)o2)cn1	TRAIL sens C8 87 (no result: PPC-1+TRAIL kill, FLuc stim CS, FLuc inh counter)
CC(C)c1ccc(N(CC(=O)NCCSC(C)(C)C)S(C)(=O)=O)cc1	none
CCOC(=O)/C(=C\c1ccc(OC(F)F)cc1)C1=Nn2c(nnc2-c2ccc(Cl)cc2)SC1	TRAIL sens C8 94
OC(c1ccc(F)c(F)c1)c1nc(-c2csc3ccccc23)cs1 (centres undefined)	none (no result: PPC-1+TRAIL kill, FLuc stim CS, FLuc inh counter)
O=C(N=Nc1c(O)[nH]c2ccccc12)c1ccco1	FLuc inh counter 75
O=S(=O)(c1ccc(Br)cc1Cl)N1CCN(CCO)CC1	none
O=C(Nc1cc(S(=O)(=O)N2CCOCC2)ccc1N1CCOCC1)c1ccccc1[N+](=O)[O-]	none (no result: PPC-1+TRAIL kill, FLuc stim CS, FLuc inh counter)
COc1cc(OC)cc(C(=O)Nc2ccc3c(c2)OCCO3)c1	TRAIL sens C8 51.4 (no result: PPC-1+TRAIL kill, FLuc stim CS, FLuc inh counter)
COc1ccc(OC)c(C2C(C(=O)N(C)C)=C(C)Nc3nc4ccccc4n32)c1 (centres undefined)	none
CCC1CCCCN1S(=O)(=O)c1ccc(NC(=O)c2nc(S(C)(=O)=O)ncc2Cl)cc1 (centres undefined)	TRAIL sens C8 92.5 (no result: PPC-1+TRAIL kill, FLuc stim CS, FLuc inh counter)
COC(=O)c1sccc1NS(=O)(=O)c1ccccc1[N+](=O)[O-]	none (no result: PPC-1+TRAIL kill, FLuc stim CS, FLuc inh counter)
Cc1ccccc1-c1nc2sc3c(c2c(=O)n1N)CCCC3	TRAIL sens C8 54
Cn1c2ccccc2c(=O)c2cc(C#CC3=CCCCC3)ccc21	none (no result: PPC-1+TRAIL kill, FLuc stim CS, FLuc inh counter)
CC1(C)CC(CC(=O)NNc2nc(-c3ccccc3)cs2)C(=O)O1 (centres undefined)	none
Cc1cc2ncc(-c3ncc(C(F)(F)F)cc3Cl)cn2n1	TRAIL sens C8 58, FLuc inh counter 73
COC(=O)Cc1c(C)nc2nc(-c3ccc(C)cc3)[nH]n2c1=O	FLuc inh counter 50
COc1ccc(NC(=O)NC(C)c2ccc3c(c2)OCO3)cc1OC (centres undefined)	none (no result: PPC-1+TRAIL kill, FLuc stim CS, FLuc inh counter)
Cc1ccc(C(=O)NC(=S)Nc2cccc(NC(=O)c3ccccc3)c2)cc1[N+](=O)[O-]	none
Cc1ccc2nc(-c3ccc(SCC(=O)Nc4ccc5c(c4)OCCO5)nc3)[nH]c2c1	FLuc inh counter 62
Cc1c(O)ccc2c3c(c(=O)oc12)CCC(C)C3 (centres undefined)	none
CC(C)(C)OC(=O)N/N=C\c1cccnc1	FLuc inh counter 78
CCOC(=O)Cc1csc(NC(=O)c2c(-c3c(Cl)cccc3Cl)noc2C)n1	none
O=C(O)CC1(c2ccccc2)C(=O)c2ccccc2C1=O	none
Cc1cc(O)c(/C=N/Nc2ccc(F)cc2)c(=O)o1	FLuc inh counter 68
Cc1cccc(C)c1NC(=O)C1(N(Cc2ccco2)C(=O)CC2NC(=O)NC2=O)CCCCC1 (centres undefined)	none
Cc1ccc(C(=O)Nc2ccc(O)cc2C(=O)O)cc1C	FLuc inh counter 68.7
CC(C)c1ccc(-n2nc3ccc(N)cc3n2)cc1	TRAIL sens C8 68, FLuc inh counter 87
O=C1C(N2CCOCC2)=C(n2nnc3ccccc32)C(=O)c2ccccc21	TRAIL sens C8 94
Nc1nc(-c2ccc3c(c2)CCCC3)cs1	FLuc inh counter 58
CC(C)(C)NC(=O)CN(C(=O)C(=O)Nc1ccc2c(c1)OCCO2)N1CCOCC1	none (no result: PPC-1+TRAIL kill, FLuc stim CS, FLuc inh counter)
Cc1cccc(N2CCN(S(=O)(=O)c3ccc4c(c3)NC(=O)C(C)S4)CC2)c1C (centres undefined)	TRAIL sens C8 54 (no result: PPC-1+TRAIL kill, FLuc stim CS, FLuc inh counter)
